Screening results (PubChem BioAssay)
VIM-2 inh = VIM-2 metallo-beta-lactamase inhibitors, primary screen, biochemical, epi-absorbance readout, Pseudomonas aeruginosa enzyme. purified VIM-2, nitrocefin hydrolysis, epi-absorbance fluorescence. inhibition, % at 5.6 µM. 290,000 compounds, 0.89% hits;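 active = inhibition above the mean of all tested compounds plus 3 SD, cutoff set per screening run, cut at about 7.5% in these data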;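 also: red hydrolysis product quenches plate fluorescence so inhibitors raise well fluorescence; 0% = enzyme with DMSO and 100% = DMSO without enzyme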
MIN6 prolif = inducers of MIN6 beta-cell proliferation, primary screen, ATP luminescence, uHTS. MIN6 cells proliferation, ATPlite luminescence, 48 h; cells starved in 0.2% serum; 100% = growth in 10% serum. proliferation, % at 10 µM. 330,000 compounds, 0.29% hits;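 active = compounds whose signal lies at least 3.5 SD above the mean of all wells on their plate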;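 also: 0% = DMSO-treated cells in low-serum medium and 100% = 10% serum control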
ATG4B inh = ATG4B protease inhibitors, primary screen, biochemical, fluorescence, uHTS. 340,000 compounds, 0.51% hits. inhibition, % at 8.33 µM. ATG4B cleavage of LC3-PLA2, NBD-HPC fluorescence, 1 h. AID 504462, 2011; in the data active = inhibition above about 40%
PvdQ acylase = P. aeruginosa PvdQ acylase inhibitors, primary screen, biochemical, fluorescence, plate reader and imaging, single point; purified PvdQ acylase; inhibition, % at 10 µM; 340,000 compounds, 0.063% hits; in the data active = inhibition above about 30%, passing the limit was not always enough;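 also: 0% = vehicle neutral wells and 100% = reference inhibitor wells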
IMP-1 inh-1 = IMP-1 metallo-beta-lactamase inhibitors, primary screen, biochemical, epi-absorbance readout, Pseudomonas aeruginosa enzyme; metallo-beta-lactamase IMP-1 (Pseudomonas aeruginosa); purified IMP-1, nitrocefin hydrolysis, epi-absorbance fluorescence; inhibition, % at 5.6 µM; 290,000 compounds, 0.45% hits;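 active = inhibition above the mean plus 3 SD of all compounds in the same screening run, cut at about 4.5% in these data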;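 also: 0% = IMP-1 with DMSO and 100% = DMSO wells lacking enzyme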
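Test system: recombinant IMP-1 enzyme, purified / Medium: HEPES buffer pH 7.1 with ZnSO4 and Brij 35 / Doses: single dose, 5.6 µM / Times: 25 °C, 15 min preincubation, 25 min reaction / Detection: Epi-absorbance via hydrolysed-nitrocefin quenching of white-plate fluorescence, 480/530 nm, EDTA stop / Evaluation: percent inhibition from optical density relative to buffer-blank wells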
HKDC1 inh = HKDC1 hexokinase inhibitors, primary screen, biochemical, fluorescence, uHTS; inhibition, % at 20 µM; 340,000 compounds, 0.16% hits; Q2TB90; recombinant HKDC1, G6PDH/diaphorase resazurin coupled fluorescence;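 active = inhibition above about 35% when tested at 20 µM, limit read from the data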;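 also: plate controls were DMSO wells with enzyme for no effect and DMSO wells lacking enzyme for full effect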
Target sequence (Q2TB90 whole entry, looked up): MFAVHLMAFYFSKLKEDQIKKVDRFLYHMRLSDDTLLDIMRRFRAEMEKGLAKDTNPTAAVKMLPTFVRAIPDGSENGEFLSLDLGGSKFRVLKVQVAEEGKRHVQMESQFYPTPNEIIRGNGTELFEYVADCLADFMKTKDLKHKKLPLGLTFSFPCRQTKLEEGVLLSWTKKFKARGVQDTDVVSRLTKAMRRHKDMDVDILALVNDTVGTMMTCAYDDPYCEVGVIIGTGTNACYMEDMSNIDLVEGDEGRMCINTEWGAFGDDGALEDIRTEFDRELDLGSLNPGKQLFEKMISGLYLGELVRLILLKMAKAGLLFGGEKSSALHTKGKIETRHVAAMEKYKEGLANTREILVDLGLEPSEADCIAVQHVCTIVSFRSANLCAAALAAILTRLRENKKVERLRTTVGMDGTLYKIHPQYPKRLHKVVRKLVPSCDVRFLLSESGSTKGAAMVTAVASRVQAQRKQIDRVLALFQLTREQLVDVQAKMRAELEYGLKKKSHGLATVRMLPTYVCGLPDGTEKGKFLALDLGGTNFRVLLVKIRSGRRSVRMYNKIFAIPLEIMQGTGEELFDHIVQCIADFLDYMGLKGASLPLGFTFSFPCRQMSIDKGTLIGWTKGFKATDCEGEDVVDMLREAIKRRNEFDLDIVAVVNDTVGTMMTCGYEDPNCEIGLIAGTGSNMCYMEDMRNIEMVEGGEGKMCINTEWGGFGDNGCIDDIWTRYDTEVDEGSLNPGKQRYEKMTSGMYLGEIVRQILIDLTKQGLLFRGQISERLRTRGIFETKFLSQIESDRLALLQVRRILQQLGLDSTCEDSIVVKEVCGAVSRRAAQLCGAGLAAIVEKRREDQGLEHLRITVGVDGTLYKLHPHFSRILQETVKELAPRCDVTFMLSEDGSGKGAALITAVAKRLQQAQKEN
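Test system: recombinant HKDC1 (HK5) hexokinase enzyme, produced in-house; Amount: enzyme 5 µg/mL final; Buffer or medium: Tris pH 8.0 buffer with MgCl2, Tween-20, BSA, BME; Reagent: glucose and ATP substrates; Doses: 20 µM test compound, 1% DMSO; Incubation: 90 min reaction incubation at room temperature, dark; Detection: resorufin fluorescence at 613 nm.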
IMP-1 inh-2 = IMP-1 metallo-beta-lactamase inhibitors, confirmation, selectivity assay for selective VIM-2 inhibitor project, biochemical, epi-absorbance readout, triplicate; inhibition, % at 5.6 µM; purified IMP-1, nitrocefin hydrolysis, epi-absorbance fluorescence; 1,300 tested, under 10 active; shares compounds with VIM-2 inh; call rule not given here;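 also: 0% = enzyme with vehicle and 100% = vehicle without enzyme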
VIM-2 FRET ctr = VIM-2 inhibitors in FRET format, confirmation, artefact control for selective VIM-2 inhibitor project, biochemical, epi-absorbance artifact exclusion | purified VIM-2, CCF2 FRET substrate hydrolysis | shares compounds with VIM-2 inh | 1,300 compounds, 23% hits | inhibition, % at 5.6 µM | AID 1857, 2009;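 active = inhibition above the mean of all tested compounds plus 3 SD, cut at about 19% in these data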;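 also: 0% = VIM-2 plus DMSO and 100% = no enzyme wells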
TEM-1 counter = TEM-1 serine beta-lactamase inhibitors, counter-screen for VIM-2 inhibitor project, biochemical, epi-absorbance, HTS; shares compounds with VIM-2 inh; Purified TEM-1, nitrocefin hydrolysis, epi-absorbance fluorescence; inhibition, % at 5.6 µM; 1,300 compounds, 3% hits;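 active = inhibition above that campaign's mean inhibition plus 3 SD, cut at about 0.46% in these data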;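 also: 0% = TEM-1 with DMSO and 100% = TEM-1 with 100 µM potassium clavulanate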
VIM-2 inh conf = VIM-2 metallo-beta-lactamase inhibitors, confirmation, biochemical, epi-absorbance, hits shared with IMP-1 screen; shares compounds with VIM-2 inh; purified VIM-2, nitrocefin hydrolysis; inhibition, % at 5.6 µM; 1,300 compounds, 96% hits; AID 2187, 2009;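 active = inhibition of the VIM-2 beta-lactamase enzyme above about 11% from the earlier first-round screen, limit read from the data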;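 also: 0% = VIM-2 with DMSO and 100% = buffer wells without enzyme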
Active calls of the source: *; nt = not tested or not shown. Rows were chosen to be rich in hits. Some 2% of all compounds tested hit in one or more screens of this group.

SMILES	VIM-2 inh	MIN6 prolif	ATG4B inh	PvdQ acylase	IMP-1 inh-1	HKDC1 inh	IMP-1 inh-2	VIM-2 FRET ctr	TEM-1 counter	VIM-2 inh conf
Cc1c(OCC(=O)NC2CC(C)(C)NC(C)(C)C2)ccc2c1oc(=O)c1ccccc12	27.4*	-4.7	1.1	-15.5	0.8	9.2	-0.8	0.7	-14.6	39.7*
NC(=O)c1sc2nc3c(c(-c4ccco4)c2c1N)CCCC3	1.0	7.2	13.1	-3.7	-0.9	-0.5	nt	nt	nt	nt
COc1ccc(NC(=O)/C(=C/c2ccc3c(c2)OCO3)NC(C)=O)cc1	-3.0	-0.9	6.9	-12.5	-2.3	-1.8	nt	nt	nt	nt
CCc1ccc(Nc2ccc(C(=O)O)cc2[N+](=O)[O-])cc1	-2.7	1.3	10.0	-10.6	-3.0	-1.4	nt	nt	nt	nt
CCN1CCc2nc3sc(C(=O)N4CCc5ccccc5C4)c(N)c3cc2C1	0.1	1.2	5.8	1.5	-3.1	5.9	nt	nt	nt	nt
S=c1[nH]nc(-c2ccccc2)n1C1C=CCCC1 (stereo not drawn)	14.7*	2.5	0.4	-0.7	-3.6	-1.2	-3.2	44.0*	-8.0	25.9*
O=C1OC(c2ccccc2)=N/C1=C\C=C\c1ccccc1[N+](=O)[O-]	16.4*	-0.3	30.6	4.4	2.9	4.7	-1.9	30.2*	-1.9	9.9*
c1cncc(-c2nc(NCCCn3ccnc3)c3ccccc3n2)c1	32.0*	-1.8	0.2	-8.7	1.8	1.2	-2.6	-16.3	-6.6	48.9*
O=C(O)c1cccc(NC(=S)N/N=C/c2cccc(O)c2)c1	32.2*	-1.5	-10.2	-0.6	-3.4	-7.4	-4.9	27.9*	-8.9	16.5*
CCCc1cc(=O)oc2cc(C)cc(OC(C)C(=O)NCCCn3ccnc3)c12 (stereo not drawn)	17.5*	-3.4	2.2	-24.9	-3.5	0.8	-2.0	-9.5	-1.5	27.8*
O=C(/C=N/O)NCc1ccncc1	-2.2	-3.0	-5.5	-8.3	-4.0	-2.9	nt	nt	nt	nt
O=C(Cc1ccccc1Cl)Nc1ccc(S(=O)(=O)Nc2nccs2)cc1	-1.8	-4.3	2.5	-15.9	-1.6	-1.3	nt	nt	nt	nt
C/C(N)=C(/C#N)C(=O)CSc1nc2ccccc2c(=O)n1-c1ccc(C)cc1	-3.2	-1.4	nt	nt	-1.8	nt	nt	nt	nt	nt
Cc1ccsc1-c1n[nH]c(=S)n1CC(C)C	17.8*	0.0	-7.7	22.4	-1.9	-6.2	-2.6	39.9*	-6.8	27.8*
Cc1nc2oc3c(NCc4ccccc4)ncnc3c2c2c1COC(C)(C)C2	0.7	5.7	-4.1	-20.0	-0.2	26.4	nt	nt	nt	nt
Cc1c(C)c2ccc(OC(C)C(=O)NCCN3CCOCC3)c(C)c2oc1=O (stereo not drawn)	7.0	2.4	-8.7	-5.7	-3.0	-1.7	nt	nt	nt	nt
Cc1cc(C)n2cnnc2n1	-1.3	-0.3	7.5	nt	-3.1	-2.0	nt	nt	nt	nt
Cc1nc(-c2ccccn2)nc(N(C)c2ccccc2)c1Cl	21.1*	0.5	-0.3	-12.2	-5.6	0.1	-4.5	-52.3	-6.0	33.5*
CC(=O)C1=C(O)C(=O)N(Cc2ccccc2)C1c1ccc(Cl)cc1 (stereo not drawn)	-0.4	-0.5	3.7	4.5	-2.1	-2.6	nt	nt	nt	nt
CCOCCCNC(=O)c1cc2c(=O)n3cccc(C)c3nc2s1	16.4*	0.8	3.6	-11.1	-2.6	2.6	-3.3	-6.1	-6.8	30.8*
c1cn(-c2ccc(-c3ccnc4ncnn34)cc2)cn1	45.1*	-0.1	-6.7	-12.2	-0.8	-3.7	-2.5	2.2	-4.3	63.0*
CC(C)Sc1nc2c(cnn2-c2ccccc2)c(=O)[nH]1	4.5	4.1	-3.7	-2.0	-2.6	-1.5	nt	nt	nt	nt
CCCc1nnc(NC(=O)CCC(=O)NC2CCCCCC2)s1	-0.7	-2.8	-4.9	-4.8	-1.0	-7.1	nt	nt	nt	nt
CCCCN(C)C(=O)c1cc2c(Cl)nc3ccccc3c2s1	13.1*	4.0	-9.6	-11.9	-2.1	1.4	-3.2	2.5	-3.9	19.2*
CN1CCN(c2nnc(-c3ccc(F)cc3)c3ccccc23)CC1	31.5*	-1.8	-13.3	-7.7	-1.3	0.1	-1.2	5.5	-3.4	42.5*
SMILES	VIM-2 inh	MIN6 prolif	ATG4B inh	PvdQ acylase	IMP-1 inh-1	HKDC1 inh	IMP-1 inh-2	VIM-2 FRET ctr	TEM-1 counter	VIM-2 inh conf
CCC1CCCCN1C(=O)c1ccc(OC)c(OC2CCN(C(C)C)CC2)c1 (stereo not drawn)	1.4	-2.1	5.8	8.1	0.7	0.2	nt	nt	nt	nt
Oc1ccc(Oc2ccc3c(C(F)(F)F)cc(C(F)(F)F)nc3n2)cc1	12.5*	-1.1	-17.2	-15.5	-0.5	7.0	-2.8	-0.6	-6.3	28.1*
O=C(NCc1cccnc1)c1cccn2c(=O)c3sccc3nc12	26.4*	2.3	0.8	7.4	-1.0	-0.5	-3.1	-0.8	-9.3	50.7*
COC(=O)c1ccccc1NC(=O)CSc1ccccc1	-1.1	0.3	-10.6	-3.2	-2.6	2.2	nt	nt	nt	nt
CN(Cc1ccccc1)CC(O)COc1ccc(CNCc2nccn2C)cc1 (stereo not drawn)	12.5*	-0.4	22.8	-9.1	-4.2	-9.0	-4.1	-6.2	-3.8	13.6*
Cc1c(OCC(=O)NCCN2CCOCC2)ccc2c3c(c(=O)oc12)CCC3	26.9*	-2.9	-5.7	-0.3	0.5	5.8	-1.8	-3.0	-9.5	31.2*
Cc1c(OC(C)C(=O)NCCN2CCOCC2)ccc2c3c(c(=O)oc12)CCC3 (stereo not drawn)	18.9*	-2.1	-2.6	-6.8	-2.4	-0.2	-4.9	2.2	-12.5	25.6*
CCn1ccnc1CNCc1ccc(OCC(O)CN(C)Cc2ccccc2)cc1 (stereo not drawn)	7.7	-4.4	-8.8	-6.6	-2.2	-4.8	nt	nt	nt	nt
